Assay results published in ChEMBL document CHEMBL3817745, “Structure-Activity Relationship for the 4(3H)-Quinazolinone Antibacterials” (J Med Chem, 2016).
In brackets after ≈: the same amount, converted by molar mass. Activity calls are given as the source filed them. The rule behind the calls is not given here.

Assays:
[1] = tested on: Staphylococcus haemolyticus; assay: Antibacterial activity against Staphylococcus haemolyticus ATCC 29970 incubated for 16 to 20 hrs by microdilution method; type: functional
[2] = Drug level in uninfected thighs of ICR mouse neutropenic thigh model of methicillin-resistant Staphylococcus aureus NRS70 infection at 10 mg/kg, sc tid administered every 8 hrs starting from 1 hr post infection and measured 7 hrs post last dose by UPLC analysis; type: ADME, organism-based; conditions: in vivo, BLD = below limit of detection
Summary of the method: (§1)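 Neutropenic thigh model (cyclophosphamide 200 mg/kg ip, NRS70 im), sc doses at 1, 9 and 17 h; at 24 h cardiac blood and uninfected thigh taken (n = 8 per group); thigh homogenate supernatant and plasma acetonitrile-quenched with internal standard, analysed by UPLC with MRM detection.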

[3] = tested on: Staphylococcus aureus; assay: Antibacterial activity against mecA-positive multidrug resistant Staphylococcus aureus NRS119 incubated for 16 to 20 hrs by microdilution method; type: functional
[4] = tested on: Plasma; assay: Drug level in plasma of ICR mouse neutropenic thigh model of methicillin-resistant Staphylococcus aureus NRS70 infection at 10 mg/kg, sc tid administered every 8 hrs starting from 1 hr post infection and measured 7 hrs post last dose by UPLC analysis; type: ADME, organism-based; conditions: in vivo, BLD = below limit of detection; summary of the method: as §1
[5] = tested on: Staphylococcus aureus; assay: Antibacterial activity against methicillin-resistant Staphylococcus aureus NRS70 in ICR mouse neutropenic thigh infection model assessed as reduction in bacterial load at 10 mg/kg, sc tid administered every 8 hrs starting from 1 hr post infection and measured 7 hrs post last dose; type: functional, organism-based
Summary of the method: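 Female ICR mice (n = 8 per group) made neutropenic with ip cyclophosphamide 200 mg/kg at 4 days and 1 day pre-infection; 100 μL NRS70 (~1×10^6 CFU/mL in brain–heart infusion) injected im into right thigh; sc doses at 1, 9, 17 h; thighs harvested at 24 h, homogenized, plated in triplicate on LB agar; log10 CFU/g.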

[6] = tested on: Staphylococcus aureus; assay: […] activity against multidrug resistant Staphylococcus aureus ATCC 27660; type: functional; conditions: read-out: MBC99.9
[7] = tested on: Enterococcus faecium; assay: Antibacterial activity against Enterococcus faecium NCTC 7171 incubated for 16 to 20 hrs by microdilution method; type: functional
Summary of the method: (§2)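 CLSI broth microdilution. 2-fold serial dilutions were made in cation-adjusted Mueller–Hinton broth, with 5% lysed horse blood added for Streptococcus strains, in triplicate. Inoculum 5×10^5 CFU/mL. Plates incubated 36 °C for 16–20 h. MIC taken as the lowest concentration visibly inhibiting growth.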

[8] = tested on: Staphylococcus aureus; assay: […] activity against methicillin-susceptible Staphylococcus aureus ATCC 29213; type: functional; conditions: read-out: MBC99.9
[9] = tested on: Staphylococcus aureus; assay: Antibacterial activity against mecA-positive multidrug resistant Staphylococcus aureus NRS120 incubated for 16 to 20 hrs by microdilution method; type: functional
[10] = tested on: Staphylococcus aureus; assay: […] activity against methicillin-resistant Staphylococcus aureus NRS70; type: functional; conditions: read-out: MBC99.9
[11] = tested on: Staphylococcus epidermidis; assay: Antibacterial activity against Staphylococcus epidermidis ATCC 35547 incubated for 16 to 20 hrs by microdilution method; type: functional; summary of the method: as §2

## CC(=O)NC[C@H]1CN(c2ccc(N3CCOCC3)c(F)c2)C(=O)O1 [LINEZOLID]
[1]
  MIC: 2 µg/mL (≈ 5.93 µM)
[2]
  Drug uptake: BLD
[3]
  MIC: 32 µg/mL (≈ 94.9 µM)
[4]
  Cp: BLD
[5]
  Activity: Active
[6]
  MBC: 16 µg/mL (≈ 47.4 µM)
[7]
  MIC: 2 µg/mL (≈ 5.93 µM)
[8]
  MBC: 16 µg/mL (≈ 47.4 µM)
[9]
  MIC: 32 µg/mL (≈ 94.9 µM)
[10]
  MBC: 8 µg/mL (≈ 23.7 µM)
[11]
  MIC: 1 µg/mL (≈ 2.96 µM)
